In the library only some 2.9% were active in any assay of this set; here they are far more common.
Mot1-301 SUMO: yeast Mot1-301 growth rescue at high temperature, primary screen, SUMOylation pathway inhibitor project, S. cerevisiae, ATP luminescence, 38.5C; S. cerevisiae Mot1-301 growth rescue; percent above DMSO median, 100 means doubled; growth rescue, % at 18.8 µM; 320,000 tested, 1% active;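 active = every valid replicate shows activation above 250% relative to neutral control wells; inactive = the rest, any valid replicate at or below 250%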
NLRP3 yeast inh: NALP3 inflammasome inhibitors in reconstituted yeast, primary screen, luminescence, uHTS; Yeast reconstituted NLRP3/ASC/caspase-1, beta-gal luminescence, 24 h; AID 2825, 2010; 330,000 tested, 0.39% active; inhibition, % at 10 µM;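 active = inhibition of 50% or more; inactive = inhibition below 50%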
PolyA inh: polyadenylation inhibitors in yeast reporter cells, primary screen, luminescence, S. cerevisiae; activity score, % at 12 µM; 300,000 tested, 0.02% active; S. cerevisiae SKY197-pL101 polyadenylation reporter, beta-gal luminescence; efflux-impaired pdr1/pdr3 knockout yeast; score 100 = 6 SD above DMSO;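 active = lowest replicate activity score at least 50, where 100 means six control SD above control mean; inconclusive = lowest score under 50 but half or more replicates reach 50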;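 note: yeast exposed to compound for 9 h at 30 °C; higher score means more reporter readthrough which indicates perturbed polyadenylation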
VIM-2 inhibitor: VIM-2 metallo-beta-lactamase inhibitors, primary screen, biochemical, epi-absorbance readout, Pseudomonas aeruginosa enzyme. purified VIM-2, nitrocefin hydrolysis, epi-absorbance fluorescence. inhibition, % at 5.6 µM. 290,000 tested, 0.89% active;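 active = inhibition above the mean of all tested compounds plus 3 SD, cutoff set per screening run, cut at about 7.5% in these data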;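 note: red hydrolysis product quenches plate fluorescence so inhibitors raise well fluorescence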
IMP-1 inhibitor: IMP-1 metallo-beta-lactamase inhibitors, primary screen, biochemical, epi-absorbance readout, Pseudomonas aeruginosa enzyme | purified IMP-1, nitrocefin hydrolysis, epi-absorbance fluorescence | inhibition, % at 5.6 µM | 290,000 tested, 0.45% active;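 active = inhibition above the mean plus 3 SD of all compounds in the same screening run, cut at about 4.5% in these data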
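System – purified recombinant IMP-1 beta-lactamase · Input – IMP-1 dispensed at 0.2 nM · Timing – 15 min preincubation plus 25 min reaction at 25 °C · Signal – Epi-absorbance fluorescence, 480 nm excitation, 530 nm emission · Measure – percent IMP-1 inhibition derived from blank-referenced optical density · Controls – Enzyme-plus-DMSO low control, enzyme-free DMSO high control · Replication – singlicate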
NALP1 yeast inh: NALP1 inflammasome inhibitors in reconstituted yeast, colorimetric, S. cerevisiae, triplicate retest | S. cerevisiae NALP1/ASC/caspase-1 growth, X-gal OD620, 72 h | inhibition, % at 10 µM | 280,000 tested, 0.61% active; in the data active = inhibition mostly above about 24%, no sharp cut-off; inactive = mostly below about 32%
Of the large screens only hits and unclear results are named; the others gave an inactive call.

CC(=O)Nc1ccc2cc3ccc(NC(C)=O)cc3nc2c1	VIM-2 inhibitor 8.4 (no result: NLRP3 yeast inh)
O=C(O)C1CCCC[C@H]1C(=O)Nc1ncc([N+](=O)[O-])s1 (stereo partly drawn)	none (no result: PolyA inh, VIM-2 inhibitor, IMP-1 inhibitor, NALP1 yeast inh)
COc1ccc(C2=C(c3ccc([N+](=O)[O-])cc3)C(=O)OC2)cc1	none
CCCCNCc1ccc(OCc2ccc(Cl)nc2)c(OC)c1	none (no result: NALP1 yeast inh)
COc1cccc(/C=N/NC(=O)C(C)Sc2ccccc2)c1 (stereo not drawn)	NALP1 yeast inh 30
CCc1cccc(C)c1NC(=O)C1=C(C(=O)O)CCCC1	IMP-1 inhibitor 7.8
CCNC(=O)CSc1ncnc2sccc12	none
COC(=O)c1ccc(CNC(=O)COC(=O)c2cc(Cl)ccc2O)cc1	none (no result: PolyA inh, VIM-2 inhibitor, IMP-1 inhibitor, NALP1 yeast inh)
N#Cc1cccc2c1-c1ccccc1/C2=N/NC(N)=O	VIM-2 inhibitor 10
Cc1ccc(-c2nnc(N3CCCCC3)c3ccccc23)cc1S(=O)(=O)N1CCN(C)CC1	none
COc1ccc(OC)c(Nc2cc(C)c3ccccc3n2)c1	none
COCCNC(=O)C1Nc2ccc(C(F)(F)F)cc2C2C=CCC12 (stereo not drawn)	none (no result: VIM-2 inhibitor, IMP-1 inhibitor, NALP1 yeast inh)
Cc1ncc([N+](=O)[O-])n1CCOC(=O)c1cc(Cl)cc(Cl)c1N	VIM-2 inhibitor 9.4
CCc1nnc(NC(=O)CN2C(=O)N(C)C3(CCCCC3)C2=O)s1	none (no result: PolyA inh, VIM-2 inhibitor, IMP-1 inhibitor, NALP1 yeast inh)
Cc1ccc(S(=O)(=O)NCC(=O)OCC(=O)c2ccc(Cl)s2)cc1	Mot1-301 SUMO 353
CCN(CC)CCCN(Cc1cc2cc3c(cc2[nH]c1=O)OCO3)C(=O)Nc1ccccc1OC	none
Cc1ccc2c(CC(=O)Nc3ccc(N4CCN(C)CC4)cc3C)coc2c1	IMP-1 inhibitor 7.0
CCC(CO)Oc1cc(NC(=O)Cc2ccccc2)c2ncn(C(C)C)c2c1 (stereo not drawn)	none (no result: PolyA inh, VIM-2 inhibitor, IMP-1 inhibitor, NALP1 yeast inh)
CCn1c(CSCc2ccc(C)cc2)nnc1SCC(=O)NCc1ccccc1	none
Cc1ccc2c(c1)C(=O)N1[C@H]3c4cc(Cl)ccc4OC[C@@H]3[C@H](c3ccccc3)[C@]1(C)C(=O)N2	none (no result: PolyA inh, VIM-2 inhibitor, IMP-1 inhibitor, NALP1 yeast inh)
Cc1ccc(NC(=O)Cc2ccc(-c3ccccc3)cc2)nc1	IMP-1 inhibitor 11.9
CC1(C)CC(=O)c2cn3nc(C(F)(F)F)nc3nc2C1	NALP1 yeast inh 43.4
S=c1sc2c(N3CCN(Cc4ccccc4)CC3)ncnc2n1-c1ccccc1	none
CCc1cc(=O)oc2cc(OC(C)C(=O)NCCCn3ccnc3)ccc12 (stereo not drawn)	none
c1ccc(COc2cccc(CNCc3cccnc3)c2)cc1	none
O=C(CCc1nc(-c2ccccc2)no1)NCc1cccnc1	none
CCOC(=O)/C(=C\c1ccc(Cl)cc1)c1nc2sc(C)c(C)c2c(=O)[nH]1	NALP1 yeast inh 44
O=C(CNC(=O)C1CCCCC1)OCC(=O)c1ccc(Br)cc1	none (no result: Mot1-301 SUMO)
CN(C)S(=O)(=O)c1ccc(C(=O)Oc2cc(=O)[nH]c3ccccc23)cc1	Mot1-301 SUMO 465
COc1ccc(-c2cc(C(F)(F)F)nc(N3CCCCCC3)n2)cc1	none
COc1cccc(-c2n[nH]c(=S)n2Cc2ccco2)c1	VIM-2 inhibitor 9.1 (no result: NALP1 yeast inh)
O=C1/C(=C/c2ccccc2)CCCc2ccccc21	NALP1 yeast inh 57
COc1cc(NC(=O)Cc2ccc(Cl)cc2)ccc1NC(=O)c1ccco1	NALP1 yeast inh 38
CCCOc1ccc(C(=O)Nc2ccc(S(=O)(=O)Nc3onc(C)c3C)cc2)cc1	none
Cn1cccc1Cc1nnc(SCC(=O)NCc2ccccc2Cl)n1-c1ccc(F)cc1	PolyA inh 73
Cc1nc2ccccc2c(=O)n1/N=C/c1cn[nH]c1-c1ccccc1	NALP1 yeast inh 40.7
COc1ccccc1/C=C\C(=O)NCC(=O)N/N=C(\C)Cc1ccccc1	none
O=S(=O)(c1ccccc1)[C@@]1(c2ccccc2)C[C@@H]2ON=C(c3cccc(-c4ccccc4)c3)[C@@H]2C1	none (no result: VIM-2 inhibitor, IMP-1 inhibitor, NALP1 yeast inh)
C/C(=N\Nc1ncc(Cl)cc1Cl)c1ccccn1	NALP1 yeast inh 44.6 (no result: Mot1-301 SUMO, NLRP3 yeast inh)
CCc1nc(NCCCN2CCOCC2)c2oc3ccccc3c2n1	VIM-2 inhibitor 11 (no result: Mot1-301 SUMO)
Clc1ncnc2c1oc1ccccc12	none
c1cnc(N2CCN(c3ncnc4c3oc3ccccc34)CC2)nc1	none (no result: Mot1-301 SUMO, NLRP3 yeast inh, PolyA inh, VIM-2 inhibitor, IMP-1 inhibitor)
CC(OC(=O)c1ccc(-c2ccc(O)cc2)cc1)C(=O)NC1CCCCC1C (stereo not drawn)	Mot1-301 SUMO 750 (no result: VIM-2 inhibitor, IMP-1 inhibitor, NALP1 yeast inh)
Cc1cccc(C(=O)N/N=C/c2coc3ccccc3c2=O)c1	IMP-1 inhibitor 5.8
CN(C)C(C)(C)C#CCCCCC#CC(C)(C)N(C)C	none (no result: PolyA inh)
COc1ccc(/C=C/C(=O)OCc2nc3ccccc3c(=O)[nH]2)c(OC)c1	none
CCCc1cc(=O)oc2cc(C)c(CN3CCCC3)c(O)c12	IMP-1 inhibitor 7.7
S=c1nc(-c2ccc(Cl)cc2)[nH][nH]1	none (no result: NALP1 yeast inh)
NNC(=S)NCc1ccc2c(c1)OCO2	NALP1 yeast inh 105
CCOC(=O)C(C)Sc1nc2c(cnn2-c2ccc(F)cc2)c(=O)[nH]1 (stereo not drawn)	none
CCOC(=O)[C@@H]1[C@H]2COc3cc(OC)ccc3[C@H]2N2C(=O)N(c3ccc(OC)cc3)C(=O)[C@]12C	none (no result: PolyA inh, VIM-2 inhibitor, IMP-1 inhibitor, NALP1 yeast inh)
CN(C)c1cc(Nc2cccc(O)c2)c([N+](=O)[O-])c2nonc12	none (no result: NALP1 yeast inh)
CCCCNC(=O)CSc1cc(=O)n(C)c2ccccc12	IMP-1 inhibitor 6.1
CN(C)CCN1C(=O)C(=O)/C(=C(/O)c2ccc(OCc3ccccc3)cc2)C1c1ccncc1 (stereo not drawn)	NALP1 yeast inh 34.8 (no result: Mot1-301 SUMO, NLRP3 yeast inh)
CCOC(=O)c1ccsc1NC(=O)c1ccco1	VIM-2 inhibitor 9.1
CSCCC(=O)N1CCCC(N2CCN(c3cccc(C(F)(F)F)c3)CC2)C1 (stereo not drawn)	none
Nc1nonc1-n1nnc(C(=O)N/N=C/c2ccccc2Br)c1CN1CCCC1	none
Cc1cc(C(=O)O)cc(Br)c1N	Mot1-301 SUMO 326

Source: PubChem
